{"source": "paper PMC5004525", "about": "(Pharmacognosy Research, 2016)", "assay_type_in_all_cases": "biochemical", "key": {"human recombinant UGT1A1": {"molecular_target": "T1, human recombinant UGT1A1 (Homo sapiens, UniProt P22309)", "T1 sequence (P22309 26-533)": "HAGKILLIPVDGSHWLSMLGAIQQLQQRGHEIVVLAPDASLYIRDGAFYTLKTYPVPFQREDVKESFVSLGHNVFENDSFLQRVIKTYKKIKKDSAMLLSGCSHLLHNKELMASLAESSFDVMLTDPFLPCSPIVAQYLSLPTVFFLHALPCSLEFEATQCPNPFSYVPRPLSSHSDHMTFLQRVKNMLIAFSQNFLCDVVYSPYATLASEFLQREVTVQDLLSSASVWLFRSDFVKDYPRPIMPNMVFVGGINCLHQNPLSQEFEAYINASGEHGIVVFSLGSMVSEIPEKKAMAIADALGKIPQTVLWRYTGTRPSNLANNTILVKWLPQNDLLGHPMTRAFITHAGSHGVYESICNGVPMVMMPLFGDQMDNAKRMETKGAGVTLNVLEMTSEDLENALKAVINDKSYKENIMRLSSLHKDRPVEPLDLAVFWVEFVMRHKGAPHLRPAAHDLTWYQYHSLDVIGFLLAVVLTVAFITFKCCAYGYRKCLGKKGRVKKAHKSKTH", "test": "UGT-Glo luminescent inhibition assay, human recombinant UGT1A1", "procedure,_shortened": "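UGT-Glo luminescent assay at 37°C with 0.1 mg/mL UGT supersomes, 20 µM multienzyme substrate and 4 mM UDPGA. Incubation was 90 min for UGT1A1 and 60 min for UGT2B7. Reactions were stopped with luciferin detection reagent plus D-cysteine for 20 min at room temperature, then luminescence read. Control microsomes lacking UGT served as negative control. Extracts were tested at 0.1–1000 µg/mL and constituents at 0.02–200 µM. IC50 was fitted by nonlinear regression; three determinations from two experiments.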"}, "[1]": {"tested_on": "rat liver glutathione transferase enzyme", "test": "Inhibition of rat liver GST", "procedure,_shortened": "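Rat liver cytosol was the 100,000 ×g 60 min supernatant, taken after a 12,500 ×g spin of homogenate in 67 mM phosphate, pH 7.4, with 1.15% KCl. Assay used 0.125 mg/mL cytosol, 0.1 M potassium phosphate pH 6.5, 0.001 M GSH and CDNB, read at 340 nm for 5 min. Blanks used cytosol heat-denatured at 60°C for 20 min.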"}, "[2]": {"molecular_target": "human glutathione transferase Pi-1 (hGSTP1) (Homo sapiens, UniProt P09211)", "sequence (P09211 2-210 limits assumed)": "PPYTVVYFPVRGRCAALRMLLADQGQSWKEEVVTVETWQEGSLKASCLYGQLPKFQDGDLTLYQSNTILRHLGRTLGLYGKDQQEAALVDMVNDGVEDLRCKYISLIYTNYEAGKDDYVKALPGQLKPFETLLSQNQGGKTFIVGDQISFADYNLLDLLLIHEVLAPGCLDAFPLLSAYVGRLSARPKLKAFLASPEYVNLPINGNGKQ", "test": "Inhibition of human GST Pi-1", "procedure,_shortened": "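Purified recombinant human GSTP1 (0.003 mg/mL) in 0.1 M potassium phosphate, pH 6.5, with 0.001 M GSH and CDNB as substrate. Test compounds were tested at 0.01–500 µM and extracts at 0.01–1000 µg/mL. CDNB–GSH conjugation was read at 340 nm over 20 min. The blank replaced enzyme with buffer. Activity is expressed as percent of no-inhibitor control, 5 replicates.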"}, "human recombinant UGT2B7": {"molecular_target": "T2, human recombinant UGT2B7 (Homo sapiens, UniProt P16662)", "T2 sequence (P16662 24-529)": "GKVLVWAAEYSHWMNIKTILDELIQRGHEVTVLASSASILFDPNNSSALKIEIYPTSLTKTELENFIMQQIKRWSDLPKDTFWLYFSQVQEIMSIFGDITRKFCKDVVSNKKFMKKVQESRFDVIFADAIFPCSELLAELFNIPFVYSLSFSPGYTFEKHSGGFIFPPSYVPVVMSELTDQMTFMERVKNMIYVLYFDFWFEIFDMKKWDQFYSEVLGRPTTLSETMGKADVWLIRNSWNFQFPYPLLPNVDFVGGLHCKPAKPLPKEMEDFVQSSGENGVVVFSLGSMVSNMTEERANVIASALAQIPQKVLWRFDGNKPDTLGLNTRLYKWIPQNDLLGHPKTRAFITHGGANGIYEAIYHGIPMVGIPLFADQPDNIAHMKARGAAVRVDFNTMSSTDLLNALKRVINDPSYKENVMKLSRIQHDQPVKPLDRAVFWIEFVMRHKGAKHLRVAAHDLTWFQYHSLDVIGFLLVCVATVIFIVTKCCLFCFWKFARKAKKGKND", "test": "UGT-Glo luminescent inhibition assay, human recombinant UGT2B7", "settings": "human recombinant enzyme"}, "[3]": {"tested_on": "rat liver UDP-glucuronosyltransferase enzyme (rat liver microsomes)", "test": "Inhibition of rat liver UGT in rat liver microsomes", "settings": "up to the highest concentration investigated"}}, "note": "Entries after “also recorded” stand apart in the source; their conditions may differ.", "data": [{"compound": "CC(C)=CCC[C@@H](C)c1ccc(C)c(O)c1", "note": "[Xanthorrhizol, xanthorrhizol]", "values": [{"measurement": "inhibitory effect on UGT1A1 compared to UGT2B7", "setting": "human recombinant UGT1A1; ratio of IC50 values UGT2B7/UGT1A1", "result": 3, "unit": "times"}, {"measurement": "inhibition of rat liver GST (in words)", "setting": "[1]", "result": "very low inhibition or no inhibition"}, {"measurement": "inhibition of hGSTP1 (in words)", "setting": "[2]", "result": "did not show inhibition"}, {"measurement": "inhibition at 500 µM", "setting": "[2]; read-out: percentage of inhibition of hGSTP1 activity", "result": "< 50", "unit": "%"}]}, {"compound": "Tannic acid [reference compound]", "values": [{"measurement": "IC50, rat liver GST", "setting": "[1]; CDNB substrate, mean ± SEM, n = 5", "result": "4.83 ± 2.29", "unit": "µg/mL"}]}, {"compound": "CC(C)=CCCC(C)c1ccc(C)cc1", "note": "(centres unmarked) [Curcumene, curcumene]", "values": [{"measurement": "inhibition of UGT1A1 (in words)", "setting": "human recombinant UGT1A1; human recombinant enzyme", "result": "weaker inhibition"}, {"measurement": "inhibition of UGT2B7 (in words)", "setting": "human recombinant UGT2B7", "result": "did not show any inhibition; also recorded: weaker inhibition"}, {"measurement": "inhibition of rat liver GST (in words)", "setting": "[1]", "result": "very low inhibition or no inhibition"}, {"measurement": "inhibition of hGSTP1 (in words)", "setting": "[2]", "result": "did not show inhibition"}, {"measurement": "percentage of inhibition of hGSTP1 activity", "setting": "[2]; at the highest concentration determined (compounds 500 µM)", "result": "< 50", "unit": "%"}, {"measurement": "inhibition of rat liver UGT enzyme activity (in words)", "setting": "[3]", "result": "did not show any inhibition"}]}]}
